Assay results published in ChEMBL document CHEMBL1773039, “Structure-Activity Study of Dihydrocinnamic Acids and Discovery of the Potent FFA1 (GPR40) Agonist TUG-469” (ACS Med Chem Lett, 2010).
Active and inactive are the calls of the source. The calls are words filed in the database; no cut-off is given here.

Key:
[1] = molecular target: T1, Peroxisome proliferator-activated receptor gamma (Homo sapiens) (UniProt P37231); assay: Transactivation of human PPARgamma ligand binding domain transfected in mouse embryo fibroblasts at 100 uM after 18 hrs analyzed by photinus and renilla luciferase activity by luminometry relative to 1 uM rosiglitazone
T1 sequence (whole entry): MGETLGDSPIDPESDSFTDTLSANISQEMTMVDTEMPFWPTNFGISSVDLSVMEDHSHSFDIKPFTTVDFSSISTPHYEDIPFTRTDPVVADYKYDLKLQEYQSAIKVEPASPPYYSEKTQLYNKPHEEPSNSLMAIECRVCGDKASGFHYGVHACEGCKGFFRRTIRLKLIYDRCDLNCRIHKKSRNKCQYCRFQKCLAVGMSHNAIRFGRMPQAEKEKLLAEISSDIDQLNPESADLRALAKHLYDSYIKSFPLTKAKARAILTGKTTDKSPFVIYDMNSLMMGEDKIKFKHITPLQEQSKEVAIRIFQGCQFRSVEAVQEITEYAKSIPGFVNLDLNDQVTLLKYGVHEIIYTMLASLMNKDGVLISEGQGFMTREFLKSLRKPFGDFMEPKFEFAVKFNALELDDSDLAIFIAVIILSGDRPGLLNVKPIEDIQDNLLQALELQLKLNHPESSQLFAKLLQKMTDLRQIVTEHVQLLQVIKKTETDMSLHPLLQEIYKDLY

[2] = molecular target: Free fatty acid receptor 3 (Homo sapiens) (UniProt O14843); assay: Agonist activity at human GPR41 in HEK293 cells
[3] = molecular target: T2, Free fatty acid receptor 1 (Homo sapiens, UniProt O14842); assay: Agonist activity at human FFA1 transfected in 1321N1 cells under serum-free condition up to 1 hr by dynamic mass redistribution optical biosensor assay; assay type: functional, cell-based
Outline: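 hFFA1-transfected 1321N1 cells were exposed to a range of agonist concentrations. Label-free dynamic mass redistribution was tracked over time as the resonant wavelength shift (pm), a read-out of receptor activation. pEC50 was taken from concentration-response curves of this signal.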

[4] = molecular target: T2, Free fatty acid receptor 1; assay: Agonist activity at human FFA1 transfected in 1321N1 cells assessed as calcium mobilization by microplate assay relative to 10 uM TUG-20; assay type: functional, cell-based
Outline: (§1)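 Calcium mobilization in hFFA1-expressing cells was measured as full concentration-response curves and reported as pEC50. Efficacy is % of the response to 10 μM of the reference agonist.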

[5] = molecular target: Free fatty acid receptor 2 (Homo sapiens) (UniProt O15552); assay: Agonist activity at human GPR43 in HEK293 cells
[6] = Induction of 12 mM glucose-stimulated insulin secretion in rat INS-1E cells at 10 uM after 1 hr by radioimmunoassay; assay type: functional
[7] = molecular target: T1, Peroxisome proliferator-activated receptor gamma (Homo sapiens); assay: Transactivation of human PPARgamma ligand binding domain transfected in mouse embryo fibroblasts assessed as renilla luciferase activity at 1 uM after 18 hrs by luminometry relative to 1 uM rosiglitazone
[8] = organism: Homo sapiens; assay: Selectivity for human FFA1 over human PPARgamma
[9] = tested on: INS-1E; assay: Induction of 2.8 mM glucose-stimulated insulin secretion in rat INS-1E cells at 10 uM after 1 hr by radioimmunoassay; assay type: functional, cell-based
[10] = molecular target: T2, Free fatty acid receptor 1; assay: Agonist activity at human FFA1 transfected in 1321N1 cells assessed as calcium mobilization by microplate assay; assay type: functional, cell-based; outline: as §1
[11] = Cytotoxicity in mouse embryo fibroblasts at 100 uM; assay type: cell-based; details: fibroblast
[12] = molecular target: T1, Peroxisome proliferator-activated receptor gamma (Homo sapiens); assay: Transactivation of human PPARgamma ligand binding domain transfected in mouse embryo fibroblasts assessed as renilla luciferase activity at 10 uM by luminometry relative to 1 uM rosiglitazone

T2 sequence (O14842 whole entry): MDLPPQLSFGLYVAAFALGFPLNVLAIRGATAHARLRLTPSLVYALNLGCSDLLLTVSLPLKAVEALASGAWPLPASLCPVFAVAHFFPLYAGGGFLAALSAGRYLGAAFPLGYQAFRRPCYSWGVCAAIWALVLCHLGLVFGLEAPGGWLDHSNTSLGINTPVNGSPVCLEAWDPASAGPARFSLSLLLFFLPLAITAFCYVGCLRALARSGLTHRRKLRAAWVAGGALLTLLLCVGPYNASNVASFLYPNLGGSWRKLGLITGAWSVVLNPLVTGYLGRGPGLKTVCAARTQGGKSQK
Sequence of Free fatty acid receptor 3 (Homo sapiens) (O14843 whole entry, looked up): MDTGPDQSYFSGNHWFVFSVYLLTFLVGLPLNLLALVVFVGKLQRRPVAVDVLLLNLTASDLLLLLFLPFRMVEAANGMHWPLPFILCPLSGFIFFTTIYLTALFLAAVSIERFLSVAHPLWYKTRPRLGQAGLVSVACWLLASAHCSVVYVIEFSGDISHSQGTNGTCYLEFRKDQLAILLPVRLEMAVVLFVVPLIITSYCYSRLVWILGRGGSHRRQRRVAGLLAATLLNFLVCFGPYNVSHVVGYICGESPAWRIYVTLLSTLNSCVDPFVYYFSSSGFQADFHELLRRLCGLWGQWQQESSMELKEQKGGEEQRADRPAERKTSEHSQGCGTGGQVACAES
Sequence of Free fatty acid receptor 2 (Homo sapiens) (O15552 whole entry, looked up): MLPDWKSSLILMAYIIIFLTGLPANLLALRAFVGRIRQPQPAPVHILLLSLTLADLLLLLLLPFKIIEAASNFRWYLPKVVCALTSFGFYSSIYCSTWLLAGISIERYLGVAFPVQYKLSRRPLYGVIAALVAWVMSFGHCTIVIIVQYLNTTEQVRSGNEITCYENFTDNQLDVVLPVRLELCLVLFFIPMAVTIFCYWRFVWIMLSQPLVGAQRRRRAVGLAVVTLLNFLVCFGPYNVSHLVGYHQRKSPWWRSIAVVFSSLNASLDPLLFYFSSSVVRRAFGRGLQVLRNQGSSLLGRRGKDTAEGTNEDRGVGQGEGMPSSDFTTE

Structure (SMILES) | Activity [1] [%] | Activity [2] | Activity [3] | Efficacy [4] [%] | Activity [5] | Activity [6] [%] | Activity [7] | fold change (FC) [8] | Activity [9] | EC50 [10] [nM] | Activity [11] | Activity [12] [%]
Cc1ccccc1-c1cccc(CNc2ccc(CCC(=O)O)cc2)c1 | 86 | inactive | Active | 114 | inactive | 55 | inactive | > 100 | inactive |  |  | 
O=C(O)CCc1ccc(NCc2ccccc2-c2ccccc2)cc1 |  | inactive |  | 97 | inactive |  | inactive | > 100 |  | 1070 | Toxic | 15
